Test results from ChEMBL document CHEMBL3351347, “Eight pairs of epimeric triterpenoids involving a characteristic spiro-E/F ring from Abies faxoniana” (J Nat Prod, 2015).
Activity calls are given as the source filed them. No cut-off for these calls is given here.

Key:
SMMC-7721 = test: Cytotoxicity against human SMMC7721 cells after 24 hrs by MTT assay; format: functional, cell-based; conditions: SMMC-7721, 24 h
In short: (§1)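 Cells grown in DMEM with 10% FBS, penicillin/streptomycin at 37 °C, 5% CO2. […] MTT (5 mg/mL solution) added for 2−4 h at 37 °C, formazan dissolved in DMSO, absorbance read at 570 nm. Viability = mean OD of treated wells / DMSO-control OD; IC50 from viability.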

[1] = Cytotoxicity against human HuH7 cells after 24 hrs by MTT assay; format: functional, cell-based; conditions: Huh-7, 24 h; in short: as §1
HepG2 = test: Cytotoxicity against human HepG2 cells after 24 hrs by MTT assay; format: functional, cell-based; conditions: HepG2, 24 h
In short: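 Cells grown in DMEM with 10% FBS, penicillin/streptomycin at 37 °C, 5% CO2. MTT (5 mg/mL solution) added for 2−4 h at 37 °C, formazan dissolved in DMSO, absorbance read at 570 nm. Viability = mean OD of treated wells / DMSO-control OD; IC50 from viability.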

[2] = Cytotoxicity against human QSG7701 cells after 24 hrs by MTT assay; format: cell-based; conditions: QSG7701, 24 h; in short: as §1
Huh-7 [3] = test: Induction of cell cycle arrest in human HuH7 cells assessed as increase in accumulation at G2/M phase at 5 to 20 uM after 24 hrs by propidium iodide staining based flow cytometry; format: functional
In short: (§2)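 Huh7 exposed 24 h to 5, 10, 20 μM. Cells washed in PBS with 2% FBS, then 3 × 10^5 cells/mL fixed overnight in cold absolute EtOH at 4 °C. After two PBS washes, stained with PI solution (3.8 mM sodium citrate, 20 μg/mL PI in PBS) plus RNase A, 30 min at room temperature in the dark. DNA content read by flow cytometry; means ± SEM, three independent experiments.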

Huh-7 [4] = test: Induction of intracellular ROS production in human HuH7 cells at 5 to 20 uM after 24 hrs by carboxy-H2DCFDA staining based flow cytometry; format: functional, cell-based
In short: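 Huh7 exposed 24 h to 5, 10, 20 μM, harvested, PBS-washed, then loaded in DMEM with 10 μM carboxy-H2DCFDA for 30 min at 37 °C. Washed again; fluorescence measured by flow cytometry as an index of intracellular ROS.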

Huh-7 [5] = test: Induction of cell cycle arrest in human HuH7 cells assessed as reduction in accumulation at G0/G1 phase at 5 to 20 uM after 24 hrs by propidium iodide staining based flow cytometry; format: functional; in short: as §2
Huh-7 [6] = test: Induction of apoptosis in human HuH7 cells at 5 to 20 uM after 24 hrs by annexin V-FITC and propidium iodide double staining based flow cytometry; format: functional, cell-based
In short: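 Huh7 exposed 24 h to 5, 10, 20 μM, then collected, PBS-washed and resuspended in binding buffer with annexin V-FITC (10 μg/mL) for 10 min in the dark. PI (20 μg/mL) added, samples read by flow cytometry immediately. Means ± SEM, three independent experiments.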

Huh-7 [7] = test: Induction of cell cycle arrest in human HuH7 cells assessed as reduction in accumulation at S phase at 5 to 20 uM after 24 hrs by propidium iodide staining based flow cytometry; format: functional; in short: as §2
Huh-7 [8] = test: Induction of intracellular ROS production in human HuH7 cells at 20 uM pre-treated with 10 mM ROS scavenger NAC measured after 24 hrs post dose by carboxy-H2DCFDA staining based flow cytometry

SMILES	IC50 (SMMC-7721) [µM]	IC50 [1] [µM]	IC50 (HepG2) [µM]	IC50 [2] [µM]	Activity (Huh-7 [3])	Activity (Huh-7 [4])	Activity (Huh-7 [5])	Activity (Huh-7 [6])	Activity (Huh-7 [7])	Activity (Huh-7 [8])
C[C@@H]1C[C@]2(C[C@@H](C)[C@@]3(CC[C@@]4(C)[C@H]5CC[C@H]6C(C)(C)C(=O)CC[C@]6(C)[C@@H]5CC[C@@]43C)O2)OC1=O	28.3	18.4	> 50	> 50						
CO[C@@H]1CC[C@@]2(C)[C@@H](C[C@H](O)[C@@]23CC[C@]2(C)[C@@H]([C@H](C)C[C@@H]4C=C(C)C(=O)O4)CC[C@@]2(C)C3=O)C1(C)C	> 50	35.1	20.6	> 50						
C[C@@H]1C[C@@]2(C[C@@H](C)[C@@]3(CC[C@@]4(C)C5=CC[C@H]6C(C)(C)C(=O)CC[C@]6(C)[C@@H]5CC[C@@]43C)O2)OC1=O	20.7	13.5	14.1	15.5						
C[C@@H]1C[C@]2(C[C@@H](C)[C@@]3(CC[C@@]4(C)C5=CC[C@H]6C(C)(C)C(=O)CC[C@]6(C)[C@@H]5CC[C@@]43C)O2)OC1=O	20.7	13.5	14.1	15.5						
C[C@@H]1C[C@@]2(C[C@@H](C)[C@@]3(CC[C@@]4(C)C5=C(C(=O)C[C@@]43C)[C@@]3(C)CCC(=O)C(C)(C)[C@@H]3CC5)O2)OC1=O	> 50	> 50	31.2	26.8						
C[C@@H]1C[C@@H](C[C@@H](C)[C@@]2(O)CC[C@@]3(C)C4=C(CC[C@@]32C)[C@@]2(C)CCC(=O)C(C)(C)[C@@H]2CC4)OC1=O	34.6	40.1	> 50	37						
C/C(=C/CC[C@@H](C)[C@H]1CC[C@@]2(C)C3=CC[C@H]4C(C)(C)C(=O)CC[C@]4(C)[C@@H]3CC[C@]12C)C(=O)O	> 50	> 50	24	> 50						
CC1=CC(O)(C[C@@H](C)C2=CC[C@@]3(C)C4=C(CC[C@]23C)[C@@]2(C)CCC(=O)C(C)(C)[C@@H]2CC4)OC1=O (some centres not stated) [NEOABIESLACTONE E]	13.4	20.9	16.7	10.1						
C[C@@H]1C[C@]2(C[C@@H](C)[C@@]3(CC[C@@]4(C)C5=C(C(=O)C[C@@]43C)[C@@]3(C)CCC(=O)C(C)(C)[C@@H]3CC5)O2)OC1=O	> 50	> 50	31.2	26.8						
C[C@@H]1C[C@]2(C[C@@H](C)[C@@]3(CC[C@]4(C)[C@]3(C)CC[C@@]35O[C@@]43[C@@H](OC(=O)Cc3ccccc3)C[C@H]3C(C)(C)C(=O)CC[C@@]35C)O2)OC1=O	> 50	> 50	> 50	> 50						
C[C@H](CC(=O)C[C@@H](C)[C@]1(C)CC=C2C3=CC[C@H]4C(C)(C)[C@H](O)CC[C@]4(C)[C@@H]3CC[C@]21C)C(=O)O	> 50	> 50	> 50	42.4						
C[C@@H]1C[C@]2(C[C@@H](C)[C@@]3(CC[C@@]4(C)C(=O)[C@@]5(CC[C@@]43C)[C@@H](O)C[C@H]3C(C)(C)C(=O)CC[C@@]35C)O2)OC1=O	10.1	12.3	15.4	8.2						
COc1cccc2c1C(=O)c1c(O)c3c(c(O)c1C2=O)C[C@@](O)(C(=O)CO)C[C@@H]3O[C@H]1C[C@H](N)[C@H](O)[C@H](C)O1 [DOXORUBICIN]	0.3	0.7		2.9						
C[C@@H]1C[C@@]2(C[C@@H](C)[C@@]3(CC[C@@]4(C)[C@H]5CC[C@H]6C(C)(C)[C@H](O)CC[C@@]67C[C@]57CC[C@@]43C)O2)OC1=O	25.2	16	21.1	> 50						
C[C@@H]1C[C@]2(C[C@@H](C)[C@@]3(CC[C@@]4(C)[C@H]5CC[C@H]6C(C)(C)[C@H](O)CC[C@@]67C[C@]57CC[C@@]43C)O2)OC1=O	25.2	16	21.1	> 50						
C[C@@H]1C[C@@]2(C[C@@H](C)[C@@]3(CC[C@@]4(C)C(=O)[C@@]5(CC[C@@]43C)[C@@H](O)C[C@H]3C(C)(C)C(=O)CC[C@@]35C)O2)OC1=O	10.1	12.3	15.4	8.2						
C/C(=C/CC[C@@H](C)[C@H]1CC[C@@]2(C)C3=CC[C@H]4C(C)(C)[C@@H](O)CC[C@]4(C)[C@@H]3CC[C@]12C)C(=O)O	> 50	> 50	> 50	> 50						
COC(=O)[C@H](C)CC(=O)C[C@@H](C)[C@]1(C)CC[C@@]2(C)C3=CC[C@H]4C(C)(C)[C@H](O)CC[C@]4(C)[C@@H]3CC=C21	> 50	> 50	> 50	> 50						
CC(=O)O[C@@H]1CC[C@]23C[C@@]24CC[C@@]2(C)[C@@](C)(CC[C@]25O[C@@]2(C[C@@H](C)C(=O)O2)C[C@H]5C)[C@H]4CC[C@H]3C1(C)C	10.7	7.5	9.8	> 50	Active	Active	Active	Dose-dependent effect	Active	inactive
C[C@@H]1C[C@@]2(C[C@@H](C)[C@@]3(CC[C@@]4(C)[C@H]5CC[C@H]6C(C)(C)C(=O)CC[C@]6(C)[C@@H]5CC[C@@]43C)O2)OC1=O	28.3	18.4	> 50	> 50						
C[C@@H]1C[C@]2(C[C@@H](C)[C@@]3(CC[C@@]4(C)C5=CC[C@H]6C(C)(C)[C@H](O)CC[C@]6(C)[C@@H]5CC[C@@]43C)O2)OC1=O	19.1	16.4	> 50	17.6						
CC(=O)O[C@@H]1CC[C@]23C[C@@]24CC[C@@]2(C)[C@@](C)(CC[C@]25O[C@]2(C[C@@H](C)C(=O)O2)C[C@H]5C)[C@H]4CC[C@H]3C1(C)C	10.7	7.5	9.8	> 50	Active	Active	Active	Dose-dependent effect	Active	inactive
C[C@@H]1C[C@@]2(C[C@@H](C)[C@@]3(CC[C@@]4(C)C5=CC[C@H]6C(C)(C)[C@H](O)CC[C@]6(C)[C@@H]5CC[C@@]43C)O2)OC1=O	19.1	16.4	> 50	17.6						
C[C@@H]1C[C@@]2(C[C@@H](C)[C@@]3(CC[C@]4(C)[C@]3(C)CC[C@@]35O[C@@]43[C@@H](OC(=O)Cc3ccccc3)C[C@H]3C(C)(C)C(=O)CC[C@@]35C)O2)OC1=O	> 50	> 50	> 50	> 50						
